Tests used:
[1] = target: T1, Nitric oxide synthase 3 (Homo sapiens) (UniProt P29474); test: Evaluation as substrate of endothelial nitric oxide synthase by hemoglobin assay using NOHA as control
T1 sequence (whole entry): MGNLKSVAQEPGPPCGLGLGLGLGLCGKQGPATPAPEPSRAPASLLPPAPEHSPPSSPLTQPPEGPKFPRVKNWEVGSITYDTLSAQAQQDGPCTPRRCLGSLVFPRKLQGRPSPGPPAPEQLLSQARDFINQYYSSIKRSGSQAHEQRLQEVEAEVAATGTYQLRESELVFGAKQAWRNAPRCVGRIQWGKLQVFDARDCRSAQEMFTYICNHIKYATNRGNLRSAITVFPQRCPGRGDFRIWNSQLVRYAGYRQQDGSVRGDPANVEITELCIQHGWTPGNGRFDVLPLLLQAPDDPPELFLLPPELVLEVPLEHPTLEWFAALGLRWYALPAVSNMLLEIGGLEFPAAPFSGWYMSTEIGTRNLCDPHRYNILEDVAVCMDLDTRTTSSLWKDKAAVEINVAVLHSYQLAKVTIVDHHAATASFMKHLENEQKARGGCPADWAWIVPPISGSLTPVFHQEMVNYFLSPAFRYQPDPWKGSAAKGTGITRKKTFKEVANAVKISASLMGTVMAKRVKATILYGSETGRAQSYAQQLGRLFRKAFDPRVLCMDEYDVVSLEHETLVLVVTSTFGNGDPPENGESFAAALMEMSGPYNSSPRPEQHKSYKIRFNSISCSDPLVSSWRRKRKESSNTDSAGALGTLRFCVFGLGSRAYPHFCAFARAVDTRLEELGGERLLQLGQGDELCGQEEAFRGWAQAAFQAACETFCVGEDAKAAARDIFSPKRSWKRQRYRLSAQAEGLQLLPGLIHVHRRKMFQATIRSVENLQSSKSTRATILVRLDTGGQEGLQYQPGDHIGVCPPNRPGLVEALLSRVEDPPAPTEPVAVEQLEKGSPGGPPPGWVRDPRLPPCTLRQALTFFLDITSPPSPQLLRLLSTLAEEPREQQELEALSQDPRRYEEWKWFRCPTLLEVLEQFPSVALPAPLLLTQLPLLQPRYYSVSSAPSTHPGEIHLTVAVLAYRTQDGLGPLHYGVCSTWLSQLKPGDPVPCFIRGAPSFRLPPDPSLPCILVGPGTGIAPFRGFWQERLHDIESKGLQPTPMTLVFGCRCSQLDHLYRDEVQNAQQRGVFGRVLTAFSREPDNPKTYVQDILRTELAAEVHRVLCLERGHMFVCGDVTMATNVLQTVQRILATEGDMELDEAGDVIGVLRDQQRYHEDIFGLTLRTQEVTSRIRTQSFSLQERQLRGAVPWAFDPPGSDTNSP
How it was run: (§1)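 Oxyhemoglobin-to-methemoglobin conversion was read at 401 nm (ε 38 mM⁻¹ cm⁻¹) at 37 °C to give initial NO rates. Conditions were 0.5–1 unit enzyme in 50 mM HEPES pH 7.4 with 15 μM oxyhemoglobin, SOD, catalase, 200 μM NADPH, 4 μM FAD/FMN, 5 μM BH₄, 2–5 mM DTT and 0.5 mM substrate, plus 1 mM CaCl₂ and 10 μg/mL CaM. Rates are reported relative to NOHA (100%), mean ± SD of ≥3 experiments.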

[2] = target: T2, Nitric oxide synthase, inducible (Mus musculus) (UniProt P29477); test: Evaluation as substrate of Inducible nitric oxide synthase by hemoglobin assay using NOHA as control; type: functional
T2 sequence (whole entry): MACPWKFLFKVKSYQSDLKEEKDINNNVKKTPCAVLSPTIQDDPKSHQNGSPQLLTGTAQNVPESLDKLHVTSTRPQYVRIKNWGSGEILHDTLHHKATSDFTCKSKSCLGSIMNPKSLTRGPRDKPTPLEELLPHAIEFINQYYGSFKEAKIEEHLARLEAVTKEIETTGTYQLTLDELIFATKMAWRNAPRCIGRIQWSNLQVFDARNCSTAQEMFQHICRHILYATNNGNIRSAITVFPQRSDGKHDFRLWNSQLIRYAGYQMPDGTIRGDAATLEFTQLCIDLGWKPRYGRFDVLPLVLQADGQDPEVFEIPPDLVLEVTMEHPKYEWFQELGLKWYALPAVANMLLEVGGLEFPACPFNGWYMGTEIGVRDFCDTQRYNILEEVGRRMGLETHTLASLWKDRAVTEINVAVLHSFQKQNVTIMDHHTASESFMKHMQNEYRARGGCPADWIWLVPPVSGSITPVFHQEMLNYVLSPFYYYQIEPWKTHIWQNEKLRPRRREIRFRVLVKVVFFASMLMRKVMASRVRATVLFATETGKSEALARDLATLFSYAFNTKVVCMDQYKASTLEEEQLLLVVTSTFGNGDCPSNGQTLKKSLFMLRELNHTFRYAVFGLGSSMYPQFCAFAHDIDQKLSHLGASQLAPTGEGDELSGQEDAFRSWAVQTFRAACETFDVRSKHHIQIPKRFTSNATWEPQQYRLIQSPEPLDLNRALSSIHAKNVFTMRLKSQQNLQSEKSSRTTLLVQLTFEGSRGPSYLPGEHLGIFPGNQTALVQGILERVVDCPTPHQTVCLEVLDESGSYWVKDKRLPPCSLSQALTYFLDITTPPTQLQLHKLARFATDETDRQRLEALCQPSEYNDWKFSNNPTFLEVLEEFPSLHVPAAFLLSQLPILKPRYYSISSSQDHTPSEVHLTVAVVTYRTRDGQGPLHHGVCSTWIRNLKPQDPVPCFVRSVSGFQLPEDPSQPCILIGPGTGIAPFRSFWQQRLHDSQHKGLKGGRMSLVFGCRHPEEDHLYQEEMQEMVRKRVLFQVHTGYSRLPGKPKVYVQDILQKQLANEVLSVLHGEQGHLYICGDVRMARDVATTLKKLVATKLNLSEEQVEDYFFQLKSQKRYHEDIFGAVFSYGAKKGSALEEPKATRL
How it was run: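 Initial NO-synthesis rate at 37 °C by spectrophotometric oxyhemoglobin assay. The cuvette held 0.5–1 unit enzyme in 50 mM HEPES pH 7.4 with 15 μM oxyhemoglobin, SOD, catalase, 200 μM NADPH, 4 μM FAD/FMN, 5 μM BH₄, 2–5 mM DTT, 0.5 mM substrate and 1 mM magnesium acetate. Methemoglobin formation was followed at 401 nm (ε 38 mM⁻¹ cm⁻¹). Rates are given as % of NOHA, mean ± SD, n≥3.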

[3] = target: Nitric oxide synthase 1 (Rattus norvegicus) (UniProt P29476); test: Evaluation as substrate of Neuronal nitric oxide synthase by hemoglobin assay using NOHA as control; how it was run: as §1
Chain of Nitric oxide synthase 1 (Rattus norvegicus) (P29476 whole entry): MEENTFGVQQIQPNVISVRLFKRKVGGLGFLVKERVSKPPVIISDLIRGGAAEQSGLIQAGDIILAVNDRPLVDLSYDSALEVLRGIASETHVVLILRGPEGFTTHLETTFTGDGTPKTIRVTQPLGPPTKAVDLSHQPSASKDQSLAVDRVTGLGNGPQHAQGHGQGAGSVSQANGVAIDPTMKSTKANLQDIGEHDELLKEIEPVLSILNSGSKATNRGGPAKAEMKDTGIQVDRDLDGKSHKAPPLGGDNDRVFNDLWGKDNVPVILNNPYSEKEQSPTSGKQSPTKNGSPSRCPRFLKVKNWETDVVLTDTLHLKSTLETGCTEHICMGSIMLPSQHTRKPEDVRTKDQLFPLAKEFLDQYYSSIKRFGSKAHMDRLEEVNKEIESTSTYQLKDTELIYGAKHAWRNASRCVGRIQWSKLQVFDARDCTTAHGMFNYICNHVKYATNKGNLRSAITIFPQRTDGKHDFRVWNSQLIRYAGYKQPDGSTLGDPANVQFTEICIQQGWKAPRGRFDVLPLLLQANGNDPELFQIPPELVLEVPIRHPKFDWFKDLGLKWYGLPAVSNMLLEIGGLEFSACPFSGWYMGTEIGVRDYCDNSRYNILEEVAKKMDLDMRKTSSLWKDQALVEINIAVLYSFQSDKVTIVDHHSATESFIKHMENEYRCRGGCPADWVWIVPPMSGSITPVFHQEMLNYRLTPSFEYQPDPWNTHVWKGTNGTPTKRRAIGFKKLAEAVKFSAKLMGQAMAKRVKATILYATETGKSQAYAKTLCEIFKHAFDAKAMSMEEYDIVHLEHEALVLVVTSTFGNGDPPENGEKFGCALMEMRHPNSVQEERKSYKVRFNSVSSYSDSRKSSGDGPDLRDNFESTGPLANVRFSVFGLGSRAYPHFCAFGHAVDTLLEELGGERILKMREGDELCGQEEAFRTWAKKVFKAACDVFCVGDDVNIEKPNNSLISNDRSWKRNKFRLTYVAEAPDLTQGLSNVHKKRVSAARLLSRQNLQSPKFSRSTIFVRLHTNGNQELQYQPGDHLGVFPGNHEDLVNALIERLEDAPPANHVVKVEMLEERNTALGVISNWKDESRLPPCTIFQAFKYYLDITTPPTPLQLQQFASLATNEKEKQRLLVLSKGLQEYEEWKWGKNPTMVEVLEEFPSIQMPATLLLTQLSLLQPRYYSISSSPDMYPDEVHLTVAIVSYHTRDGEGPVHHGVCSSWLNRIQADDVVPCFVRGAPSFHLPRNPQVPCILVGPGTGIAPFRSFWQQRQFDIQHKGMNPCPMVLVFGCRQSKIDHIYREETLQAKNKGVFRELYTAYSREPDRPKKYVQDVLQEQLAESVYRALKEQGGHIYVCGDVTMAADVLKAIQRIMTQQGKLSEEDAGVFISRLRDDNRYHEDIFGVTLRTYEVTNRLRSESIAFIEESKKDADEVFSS

| SMILES | NO formation [1] | NO formation [2] | NO formation [3] |
| --- | --- | --- | --- |
| N/C(=N/CC1CC1)NO | < 0.5% | < 0.5% | < 0.5% |
| CCCCN(C)C(=N)NO | < 0.5% | < 0.5% | < 0.5% |
| N/C(=N/C1CC1)NO | 26% | < 0.5% | 70% |
| N=C(N)NCC1CC1 | < 0.5% | < 0.5% | < 0.5% |
| CCCC/N=C(/N)NOC | < 0.5% | < 0.5% | < 0.5% |
| C#CCC/N=C(/N)NO | < 0.5% | 28% | 37% |
| CC1CC1CN=C(N)N (stereo not drawn) | < 0.5% | < 0.5% | < 0.5% |
| N/C(=N\O)N1CCCC1 | < 0.5% | < 0.5% | < 0.5% |
| C/C=C/C/N=C(/N)NO | < 0.5% | < 0.5% | 5% |
| C/C=C/CN=C(N)N | < 0.5% | < 0.5% | < 0.5% |
| N/C(=N\O)N1CCOCC1 | < 0.5% | < 0.5% | < 0.5% |
| CC(C)NC(=N)NO | 38% | 15% | 70% |
| CCCCN=C(N)N | < 0.5% | 6% | < 0.5% |
| N=C(N)NCCC[C@H](N)C(=O)O | 38% | 50% | 72% |
| CCCCN/C(N)=N/O | 20% | 42% | 64% |
| CCCC/N=C(/N)NOCc1ccccc1 | < 0.5% | < 0.5% | < 0.5% |
